The record followed here is ChEMBL document CHEMBL4043182, “On the synthesis of quinone-based BODIPY hybrids: New insights on antitumor activity and mechanism of action in cancer cells” (Bioorg Med Chem Lett, 2017).

Data set [1] can be described thus: Selective index, ratio of IC50 for mouse L929 cells to IC50 for human MDA-MB-435 cells. The method in brief: (§1)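 Selectivity index is the ratio of the IC50 in a non-cancer murine line (V79 or L929) to the IC50 in the cancer line. […] MTT was 0.5 mg/mL for 3 h, formazan dissolved in DMSO and read at 595 nm as % of control. IC50s were derived by nonlinear regression; triplicate, at least three repeats.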

Data set [2] deals with SF-295. The experiment in a line: Induction of oxidative stress in human SF295 cells assessed as GSH to GSSG ratio at 5 uM treated 24 hrs post NAC addition measured after 24 hrs by spectrophotometric analysis (reference value: 2.34 +/- 0.56 microg/mg). Type of data set: functional. The method in brief: (§2)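 Cells were pretreated 24 h with 5 mM NAC, then exposed 24 h to test compound at 5 µM. Controls received 0.1% DMSO. Extracts were prepared by sonication and HClO4 precipitation, then neutralized with KOH. Total glutathione was read by DTNB/glutathione reductase/NADPH rate at 412 nm. GSSG was measured after 4-vinylpyridine (0.1%, 1 h, RT) and GSH derived by difference. Values are normalized to protein, triplicates, three independent runs.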

Data set [3] deals with PC-3. As to the kind of experiment: Induction of lipid peroxidation in human PC3 cells assessed as increase in MDA levels at 2.5 to 10 uM treated 24 hrs post NAC addition measured after 24 hrs by TBARS assay. Type of data set: functional, cell-based. The method in brief:
(§3)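 TBARS: cells were exposed 24 h, with or without 24 h prior 5 mM NAC, and lysed in Tris-HCl. Lysate was heated with TCA/0.25 M HCl and 6.7 mg/mL TBA for 15 min at 100 °C, centrifuged, and read at 532 nm. Hydrolyzed tetramethoxypropane served as standard, with values normalized to protein. H2O2 (10 µM) was the positive control. Three independent experiments in triplicate; ANOVA/Tukey.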

For data set [4], the system named is SF-295. The experiment in a line: Induction of lipid peroxidation in human SF295 cells assessed as increase in MDA levels at 2.5 to 10 uM treated 24 hrs post NAC addition measured after 24 hrs by TBARS assay. In kind it is functional, cell-based. The method in brief:
as §3

Data set [5] concerns L929. The experiment in a line: Induction of oxidative stress in mouse L929 cells assessed as total GSH levels at 5 uM after 24 hrs by spectrophotometric analysis (reference value: 3.76 +/- 0.51 microg/mg). The note with it: l929, 24 h. In kind it is cell-based.
For data set [6], the system named is SF-295. The experiment in a line: Induction of oxidative stress in human SF295 cells assessed as total intracellular thiol levels at 5 uM treated 24 hrs post NAC addition measured after 24 hrs by spectrophotometric analysis (reference value: 4.51 +/- 0.83 microg/mg). Type of data set: functional. The method in brief: as §2
In data set [7] the test system is L929. As to the kind of experiment: Induction of oxidative stress in mouse L929 cells assessed as total GSH levels at 5 uM treated 24 hrs post NAC addition measured after 24 hrs by spectrophotometric analysis (reference value: 3.76 +/- 0.51 microg/mg). In kind it is cell-based. The settings on record: l929, 24 h.
For data set [8], the system named is L929. As to the kind of experiment: Antiproliferative activity against mouse L929 cells after 72 hrs by MTT assay. In kind it is cell-based. The settings on record: L929, 72 h. In short, it runs like this:
(§4)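 MTT reduction: cancer lines plated at 0.7×10^5 to 0.3×10^6 cells/well, V79 and L929 fibroblasts at 0.5×10^5 cells/well. Compounds in DMSO (0.1%) were given for 24 h at 0.04–40.92 µM or 72 h at 0.04–8.19 µM. Fresh medium with 0.5 mg/mL MTT was added for 3 h, then formazan was dissolved in DMSO and read at 595 nm as % of control. IC50 came from nonlinear regression with 95% CI. Doxorubicin (0.001–1.06 µM) was the positive control. Triplicate, ≥3 repeats.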

Data set [9] relates to PC-3. The experiment in a line: Induction of oxidative stress in human PC3 cells assessed as GSH to GSSG ratio at 5 uM treated 24 hrs post NAC addition measured after 24 hrs by spectrophotometric analysis (reference value: 2.69 +/- 0.21 microg/mg). In kind it is functional. The method in brief:
as §2

The test system of data set [10] is HCT-116. As to the kind of experiment: Geno-toxicity in human HCT116 cells assessed as induction of DNA damage at 2.5 to 10 uM treated 24 hrs post NAC addition measured after 24 hrs by alkaline comet assay. Type of data set: functional, cell-based. In short, it runs like this:
(§5)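 Alkaline comet assay after 24 h at 2.5, 5 and 10 µM, with or without 24 h pretreatment with 5 mM NAC. Cells were trypsinized and embedded in 0.75% low-melting agarose, then lysed at pH 10, 4 °C, ≥1 h. DNA was unwound 20 min at pH >13 and electrophoresed 20 min at 25 V, 300 mA (0.86 V/cm), then stained with ethidium bromide. 100 cells (2 slides) were scored in classes 0–4 for a damage index. Mean ± SEM, three independent experiments in triplicate.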

Data set [11] concerns HCT-116. The experiment in a line: Induction of lipid peroxidation in human HCT116 cells assessed as increase in MDA levels at 2.5 to 10 uM treated 24 hrs post NAC addition measured after 24 hrs by TBARS assay. Type of data set: functional, cell-based. The method in brief:
as §3

Data set [12] concerns PC-3. The experiment in a line: Antiproliferative activity against human PC3 cells after 72 hrs by MTT assay. In kind it is functional, cell-based. The settings on record: PC-3, 72 h. The method in brief:
as §4

Data set [13] in a line: Selective index, ratio of IC50 for chinese hamster V79 cells to IC50 for human HCT116 cells. The method in brief: as §1
The subject of another data set is SW-620. The experiment in a line: Antiproliferative activity against human SW620 cells after 72 hrs by MTT assay. Type of data set: functional, cell-based. The note with it: SW-620, 72 h. The method in brief: as §4
For data set [14], the system named is HCT-116. As to the kind of experiment: Induction of oxidative stress in human HCT116 cells assessed as total GSH levels at 5 uM after 24 hrs by spectrophotometric analysis (reference value: 3.74 +/- 0.55 microg/mg). Type of data set: functional.
For data set [15], the system named is L929. The experiment in a line: Induction of oxidative stress in mouse L929 cells assessed as total GSSG levels at 5 uM after 24 hrs by spectrophotometric analysis (reference value: 1.05 +/- 0.33 microg/mg). In kind it is cell-based. The settings on record: l929, 24 h.
The test system of data set [16] is L929. As to the kind of experiment: Cytotoxicity against mouse L929 cells after 24 hrs in absence of GSH-OEt by MTT assay. Type of data set: cell-based. The note with it: L929, 24 h. In short, it runs like this: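 24 h MTT exposure (0.04–40.92 µM in 0.1% DMSO), with or without co-treatment with GSH ethyl ester (15 mM) to gauge the ROS contribution. MTT was 0.5 mg/mL for 3 h, with formazan dissolved in DMSO and absorbance at 595 nm expressed as % of control. Triplicate, repeated at least three times.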

Data set [17] in a line: Selective index, ratio of IC50 for chinese hamster V79 cells to IC50 for human PC3 cells. The method in brief:
as §1

For data set [18], the system named is PC-3. As to the kind of experiment: Induction of oxidative stress in human PC3 cells assessed as total GSH levels at 5 uM after 24 hrs by spectrophotometric analysis (reference value: 3.04 +/- 0.51 microg/mg). Type of data set: functional.
The subject of data set [19] is SF-295. The experiment in a line: Geno-toxicity in human SF295 cells assessed as induction of DNA damage at 2.5 to 10 uM treated 24 hrs post NAC addition measured after 24 hrs by alkaline comet assay. Type of data set: functional, cell-based. In short, it runs like this:
as §5

Another data set deals with V79. The experiment in a line: Antiproliferative activity against chinese hamster V79 cells after 72 hrs by MTT assay. In kind it is cell-based. The settings on record: Cricetulus griseus, V79, 72 h. In short, it runs like this: as §4
The test system of data set [20] is HCT-116. As to the kind of experiment: Induction of oxidative stress in human HCT116 cells assessed as total intracellular thiol levels at 5 uM treated 24 hrs post NAC addition measured after 24 hrs by spectrophotometric analysis (reference value: 5.02 +/- 0.91 microg/mg). Type of data set: functional.
Data set [21] can be described thus: Selective index, ratio of IC50 for mouse L929 cells to IC50 for human HCT116 cells. In short, it runs like this:
as §1

Activity calls are given as the source filed them. The rule behind the calls is not given here.

Take `CC1(C)OC2=C(C(=O)C(=O)c3ccccc32)C1n1cc(CNC2=[N+]3C(=C(c4ccccc4)c4ccc(Cl)n4[B-]3(F)F)C=C2)nn1` (stereo not drawn): the Ratio IC50 in data set [1] amounted to 1.1; in data set [13] it was 2; in data set [17] it was 1.7; in data set [21], 3. Further, the Activity with SF-295 [2] was 2.82 µg/mg; with L929 [5] it was 1.15 µg/mg; in the data set on SF-295 [6], 4.72 µg/mg; in the data set with L929 [7], 3.89 µg/mg; in the data set on PC-3 [9] it was 2.88 µg/mg; with HCT-116 [14], 1.78 µg/mg. The Activity with L929 [15] is 2.27 µg/mg; in the data set on PC-3 [18], 1.35 µg/mg; in the data set with HCT-116 [20] it was 5.12 µg/mg. Besides, the result in the data set on PC-3 [3], in the data set with SF-295 [4] and in the data set with HCT-116 [11] was inactive. Moreover, the half-maximal inhibitory concentration (IC50) worked out at 920 nM in the data set with L929 [8]; 380 nM with PC-3 [12]; 680 nM in the data set on SW-620; 5910 nM with L929 [16]; 650 nM with V79. For the same compound, the result with HCT-116 [10] and in the data set with SF-295 [19] was Active.
